Published values pooled from the literature.
Each line is one published result; the experiments were not run side by side.
Target: Calcium/calmodulin-dependent protein kinase type II subunit gamma (CAMK2G, Homo sapiens, UniProt Q13555)

For `Cc1cc(O)c(-c2ccc([C@@H](C)CN(C)C)cc2)c2c1[nH]c(=O)c1sccc12`, the inhibition was -11.1% (cell-free assay, inhibitor; 0.1 µM, lysate).
With `CC#CC(=O)N1CCC[C@H]1c1nc(-c2ccc(C(=O)Nc3ccccn3)cc2)c2c(N)nccn12` the inhibition was 0% (enzyme activity, inhibitor; 1 µM).
For `CCCCC(=O)Nc1ccc(-c2ccc3ncn(CCC)c(=O)c3c2)cn1`, the remaining binding was 100% (binding, competition with immobilised ligand; 0.5 µM).
`CN1CCN(C(=O)c2ccc(NC(=O)Nc3ccc(N(C)c4ccnc(Nc5ccc(CS(C)(=O)=O)cc5)n4)cc3)cc2)CC1` gave a remaining binding of 100% (binding; 1 µM).
`C1=C/COCc2cc(ccc2OCCN2CCCC2)Nc2nccc(n2)-c2cccc(c2)COC/1` gave a remaining binding of 89% (binding; 0.1 µM).
`CC(C)S(=O)(=O)c1ccc2nccc(Nc3ccc4sc(C5CCCC5)nc4c3)c2c1` has an activity vs control of 104% (enzyme activity, inhibitor; 1 µM).
`CO[C@@H]1[C@H](N(C)C(=O)c2ccccc2)C[C@H]2O[C@]1(C)n1c3ccccc3c3c4c(c5c6ccccc6n2c5c31)C(=O)NC4` gave an inhibition of 90% (enzyme activity, inhibitor; 1 µM).
The remaining binding of `C[C@H]1CC[C@H](n2c3cnccc3c3cnc(Nc4ccc5c(n4)CCN(C(=O)CO)C5)nc32)CC1` is reported as 40% (binding; 1 µM).
